Assay results taken from ChEMBL document CHEMBL1153538, “Discovery of novel antileishmanial agents in an attempt to synthesize pentamidine-aplysinopsin hybrid molecule” (J Med Chem, 2009).
Converted amounts (≈) assume the structure as drawn. The source made the active and inactive calls. The calls are words filed in the database; no cut-off is given here.

Experiments:
Leishmania donovani [1] = assay: Antileishmanial activity against Leishmania donovani MHOM/IN/Dd8 […] carrying firefly luciferase gene infected in mouse J774A1 cells assessed as relative luminescence unit at 10 ug/mL after 72 hrs; format: functional; details: for inhibition at 10 µg/mL: MHOM/IN/Dd8, J774.A1, 72 h; for inhibition: J774.A1
J774.A1 [2] = assay: Cytotoxicity against mouse J774A1 by MTT assay; format: cell-based
Procedure, shortened: (§1)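 J774A.1 or KB cells were grown in RPMI with 10% FCS. Exponentially growing cells (1 × 10⁴/well) were exposed to a range of compound concentrations (DMSO stocks diluted in medium) for 72 h at 37 °C. MTT was added for 2 h, formazan was dissolved in DMSO, and absorbance was read at 544 nm. IC50 was the concentration giving 50% viability loss versus medium-only cells, estimated by template.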

Leishmania donovani [3] = assay: Antileishmanial activity against Leishmania donovani MHOM/IN/Dd8 amastigote carrying firefly luciferase gene infected in mouse J774A1 cells assessed as relative luminescence unit at 12.5 ug/mL after 72 hrs; format: functional; details: for inhibition: J774.A1
Procedure, shortened: (§2)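 J774A.1 macrophages (1.5 × 10⁴/well) were seeded in RPMI-1640 with 10% FCS at 37 °C under CO₂. After 24 h they were infected with stationary-phase luciferase-expressing promastigotes (4 × 10³/well). The medium was then replaced with compound at 0.195-12.5 μg/mL for 72 h. Steady Glo luminescence (RLU) was read, and inhibition was calculated against untreated controls. IC50 values are the mean of two independent assays.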

J774.A1 [4] = assay: Cytotoxicity against mouse J774A1 at 12.5 ug/mL by MTT assay; format: cell-based
Leishmania donovani [5] = assay: Antileishmanial activity against Leishmania donovani MHOM/IN/Dd8 amastigote carrying firefly luciferase gene infected in mouse J774A1 cells assessed as relative luminescence unit after 72 hrs; format: functional, organism-based; details: MHOM/IN/Dd8, J774.A1, 72 h; procedure, shortened: as §2
Leishmania donovani [6] = assay: Antileishmanial activity against Leishmania donovani MHOM/IN/Dd8 amastigote infected in golden hamster assessed as parasite reduction at 50 mg/kg, ip for 5 consecutive days; format: functional; design: scale not given: the % may be the effect or the level left; details: route intraperitoneal
Procedure, shortened: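 Golden hamsters (40-45 g) were infected intracardially with 1 × 10⁷ amastigotes. Animals with +1 infection by spleen biopsy were randomized, 5-6 per sample. Intraperitoneal dosing started 2 days after biopsy and ran for 5 consecutive days. Biopsies taken 7 days after the last dose were Giemsa-stained and counted. Percentage inhibition was corrected for initial burden and the rise in untreated controls.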

Leishmania donovani [7] = assay: Antileishmanial activity against Leishmania donovani MHOM/IN/Dd8 amastigote carrying firefly luciferase gene infected in mouse J774A1 cells assessed as relative luminescence unit at 10 ug/mL after 72 hrs; format: functional; details: MHOM/IN/Dd8, J774.A1, 72 h
[8] = Selectivity index, ratio of IC50 for Leishmania donovani MHOM/IN/Dd8 amastigote to IC50 for human KB cells
KB = assay: Cytotoxicity against human KB cells by MTT assay; format: cell-based; procedure, shortened: as §1
Leishmania donovani [9] = assay: Ratio of drug to pentamidine for antileishmanial activity against Leishmania donovani MHOM/IN/Dd8 in mouse J774A1 cells by intracellular amastigote assay; format: functional, J774.A1

| SMILES | inhibition at 10 µg/mL (Leishmania donovani [1]) | IC50 (J774.A1 [2]) | inhibition (Leishmania donovani [3]) | further results |
| --- | --- | --- | --- | --- |
| N#Cc1ccc(OCCCCn2cc(/C=C3\NC(=S)NC3=O)c3ccccc32)cc1 | 58.8% | > 100 µg/mL |  |  |
| COc1ccc(C/N=C2\NC(=O)/C(=C/c3c[nH]c4ccccc34)N2)cc1OC |  |  | inactive | inhibition (Leishmania donovani [1]): inactive |
| N#Cc1ccc(OCCCCCn2cc(/C=C3\NC(=S)NC3=O)c3ccccc32)cc1 | 95.1% |  |  | Activity (J774.A1 [4]): Non-toxic; IC50 (Leishmania donovani [5]): 18.2 µM; inhibition at 12.5 µg/mL (Leishmania donovani [3]; MHOM/IN/Dd8, J774.A1, 72 h): 62%; Activity (Leishmania donovani [6]): 62.1% |
| N#Cc1ccc(OCCCCCn2cc(/C=C3\NC(=S)NC3=O)c3cccnc32)cc1 |  |  |  | inhibition at 10 µg/mL (Leishmania donovani [7]): 97%; IC50 (Leishmania donovani [5]): 6.5 µM; Ratio IC50 [8]: 28.6; IC50 (KB): 187 µM |
| CN1C(=S)NC(=O)/C1=C\c1cn(CCCCCOc2ccc(/C(N)=N/O)cc2)c2ccccc12 | 88.2% |  |  | inhibition at 10 µg/mL (Leishmania donovani [7]): 99.3%; IC50 (Leishmania donovani [5]): 2 µM; fold change (FC) (Leishmania donovani [9]): 10; Ratio IC50 [8]: 53.4; IC50 (KB): 108 µM |
| CCCC/N=C1\NC(=O)/C(=C/c2cn(CCCCCOc3ccc(C#N)cc3)c3ccccc23)N1 | 88% |  | inactive |  |
| N#Cc1ccc(OCCCCCn2cc(/C=C3\NC(=O)NC3=O)c3ccccc32)cc1 |  | 33 µg/mL (≈ 79.6 µM) | inactive | inhibition (Leishmania donovani [1]): inactive |
| N#Cc1ccc(OCCCCCn2cc(/C=C3\NC(=N)NC3=O)c3ccccc32)cc1 |  |  |  | inhibition at 10 µg/mL (Leishmania donovani [7]): 0% |
| O=C1NC(=S)N/C1=C\c1cn(CCCCCN2CCN(c3ccccc3)CC2)c2ccccc12 | 88.3% | > 100 µg/mL | inactive |  |
| O=C1NC(=S)N/C1=C\c1c[nH]c2ccccc12 |  |  | inactive | inhibition (Leishmania donovani [1]): inactive |
| O=C1N/C(=N\Cc2ccccc2)N/C1=C\c1c[nH]c2ccccc12 |  |  | inactive | inhibition (Leishmania donovani [1]): inactive |
| CN1C(=S)NC(=O)/C1=C\c1cn(CCCCCOc2ccc(C#N)cc2)c2ccccc12 | 46.4% | 14.8 µg/mL (≈ 33.3 µM) |  |  |
| O=C1NC(=S)N/C1=C\c1cn(CCCCCOc2ccccc2)c2ccccc12 | 40.7% | > 100 µg/mL |  |  |
| N=C(N)c1ccc(OCCCCCOc2ccc(C(=N)N)cc2)cc1.O=S(=O)(O)CCO |  |  |  | IC50 (Leishmania donovani [5]): 20.4 µM; Ratio IC50 [8]: <1; IC50 (KB): 2.7 µM |
| Nc1cc(OCCCCCn2cc(/C=C3\NC(=S)NC3=O)c3ccccc32)ccn1 |  |  |  | inhibition at 10 µg/mL (Leishmania donovani [7]): 32.2% |
| N/C(=N\O)c1ccc(OCCCCCn2cc(/C=C3\NC(=S)NC3=O)c3ccccc32)cc1 (mixture of isomers) |  |  |  | inhibition at 10 µg/mL (Leishmania donovani [7]): 0% |
| N#Cc1ccc(OCCCCCn2cc(C=O)c3ccccc32)cc1 |  |  | inactive | inhibition (Leishmania donovani [1]): inactive |
| NC(=O)c1ccc(OCCCCCn2cc(/C=C3\NC(=S)NC3=O)c3ccccc32)cc1 (mixture of isomers) |  |  |  | inhibition at 10 µg/mL (Leishmania donovani [7]): 48.9% |
| CSC1=N/C(=C\c2cn(CCCCCOc3ccc(C#N)cc3)c3ccccc23)C(=O)N1C | 63.2% | > 100 µg/mL |  |  |
| COc1ccc(C/N=C2\NC(=O)/C(=C/c3cn(CCCCCOc4ccc(C#N)cc4)c4ccccc34)N2)cc1OC | 93.7% |  | inactive |  |
| N#Cc1ccc(OCCCCCn2cc(/C=C3\N/C(=N/c4ccccc4)NC3=O)c3ccccc32)cc1 | 92.8% |  | inactive |  |
| N#Cc1ccc(OCCCCCCn2cc(/C=C3\NC(=S)NC3=O)c3ccccc32)cc1 | 71.3% | 2.3 µg/mL (≈ 5.17 µM) |  |  |
| N#Cc1ccc(OCCCCCn2cc(/C=C3\NC(=S)NC3=O)c3cc(Br)ccc32)cc1 (mixture of isomers) |  |  |  | inhibition at 10 µg/mL (Leishmania donovani [7]): 12.6% |
| N#Cc1ccc(OCCCCCn2cc(/C=C3\N/C(=N/Cc4ccccc4)NC3=O)c3ccccc32)cc1 | 93.9% |  | inactive |  |
| CSC1=N/C(=C\c2cn(CCCCCOc3ccc(C#N)cc3)c3ccccc23)C(=O)N1 | 75.4% | > 100 µg/mL |  |  |
